Measurements: ChEMBL document CHEMBL3352173, “Optimization of pyrrolamide topoisomerase II inhibitors toward identification of an antibacterial clinical candidate (AZD5099)” (J Med Chem, 2014)
≈ marks a conversion by molar mass, not a printed value.

What was measured:
Haemophilus influenzae = experiment: Antimicrobial activity against Haemophilus influenzae by broth microdilution/CLSI method; assay type: functional; details: Haemophilus influenzae; read-out: MIC
DNA gyrase subunit B = DNA gyrase subunit B (Staphylococcus aureus, UniProt P0A0K8); experiment: Inhibition of ATPase activity of Staphylococcus aureus GyrB
DNA gyrase subunit B, sequence (P0A0K8 whole entry): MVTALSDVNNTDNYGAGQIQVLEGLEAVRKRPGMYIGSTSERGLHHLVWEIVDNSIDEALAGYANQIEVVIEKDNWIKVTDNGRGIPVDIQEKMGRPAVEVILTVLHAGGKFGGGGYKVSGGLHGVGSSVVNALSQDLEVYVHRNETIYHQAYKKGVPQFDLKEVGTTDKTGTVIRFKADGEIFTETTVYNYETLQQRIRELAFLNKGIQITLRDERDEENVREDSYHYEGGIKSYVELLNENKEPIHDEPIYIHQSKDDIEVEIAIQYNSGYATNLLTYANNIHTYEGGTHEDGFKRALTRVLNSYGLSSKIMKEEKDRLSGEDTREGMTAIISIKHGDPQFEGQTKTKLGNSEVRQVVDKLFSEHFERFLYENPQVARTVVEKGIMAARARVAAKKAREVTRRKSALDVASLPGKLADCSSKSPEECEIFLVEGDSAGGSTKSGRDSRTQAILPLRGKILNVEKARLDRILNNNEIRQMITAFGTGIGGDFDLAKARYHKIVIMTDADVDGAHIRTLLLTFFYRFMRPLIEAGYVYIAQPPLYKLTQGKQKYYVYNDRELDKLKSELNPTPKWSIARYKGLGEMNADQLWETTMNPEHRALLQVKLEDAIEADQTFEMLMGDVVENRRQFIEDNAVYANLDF
How it was run: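 IC50 was determined against S. aureus GyrB in the routine screening assay. The enzyme concentration limits resolution below 10 nM.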

Streptococcus pneumoniae = experiment: Antibacterial activity against Streptococcus pneumoniae by broth microdilution/CLSI method; assay type: functional; details: Streptococcus pneumoniae; read-out: MIC
Streptococcus pyogenes = experiment: Antimicrobial activity against Streptococcus pyogenes by broth microdilution/CLSI method; assay type: functional
Staphylococcus aureus [1] = experiment: Antimicrobial activity against methicillin-sensitive Staphylococcus aureus by broth microdilution/CLSI method; assay type: functional; details: Staphylococcus aureus; read-out: MIC
Staphylococcus aureus [2] = experiment: Antimicrobial activity against methicillin, quinolone-resistant Staphylococcus aureus by broth microdilution/CLSI method; assay type: functional; details: Staphylococcus aureus; read-out: MIC
Moraxella catarrhalis = experiment: Antimicrobial activity against Moraxella catarrhalis by broth microdilution/CLSI method; assay type: functional; details: Moraxella catarrhalis; read-out: MIC
Escherichia coli [3] = experiment: Antimicrobial activity against wild-type Escherichia coli Eco523 by broth microdilution/CLSI method; assay type: functional; details: Escherichia coli, Eco523; read-out: MIC
Escherichia coli [4] = experiment: Antimicrobial activity against Escherichia coli tolC- by broth microdilution/CLSI method; assay type: functional; details: Escherichia coli; read-out: MIC
[5] = Octanol-phosphate buffer distribution coefficient, log D of the compound at pH 7.4 by shake flask method; assay type: physicochemical
[6] = Solubility of the compound; assay type: physicochemical
[7] = Clearance in rat at 10 mg/kg, iv; assay type: ADME, organism-based; set-up: dose 10 mg/kg, route intravenous; details: in vivo
[8] = Percentage unbound in human plasma; assay type: ADME, cell-free
[9] = Ratio of MIC for methicillin, quinolone-resistant Staphylococcus aureus to fraction unbound in human plasma; assay type: ADME

CO[C@H]1CN(c2nc(C(F)F)c(C(=O)O)s2)CC[C@H]1NC(=O)c1[nH]c(C)c(Cl)c1Cl
MIC (Haemophilus influenzae): 1 µg/mL (≈ 2.07 µM)
IC50 (DNA gyrase subunit B): < 10 nM
MIC (Streptococcus pneumoniae): 0.063 µg/mL (≈ 0.13 µM)
MIC (Streptococcus pyogenes): 0.13 µg/mL (≈ 0.269 µM)
MIC (Staphylococcus aureus [1]): 2 µg/mL (≈ 4.14 µM)
MIC (Staphylococcus aureus [2]): 2 µg/mL (≈ 4.14 µM)
MIC (Moraxella catarrhalis): 0.063 µg/mL (≈ 0.13 µM)
MIC (Escherichia coli [3]): > 8 µg/mL
MIC (Escherichia coli [4]): 0.5 µg/mL (≈ 1.03 µM)
logD [5]: 0.52
solubility [6]: 690 µM (≈ 333 µg/mL)
clearance [7]: 70 mL/min/kg

CO[C@H]1CN(c2nc(C)c(C(=O)O)s2)CC[C@H]1NC(=O)c1[nH]c(C)c(Cl)c1Cl
MIC (Haemophilus influenzae): 0.072 µg/mL (≈ 0.161 µM)
IC50 (DNA gyrase subunit B): < 10 nM
MIC (Streptococcus pneumoniae): 0.013 µg/mL (≈ 0.0291 µM)
MIC (Streptococcus pyogenes): < 0.008 µg/mL
MIC (Staphylococcus aureus [1]): 0.031 µg/mL (≈ 0.0693 µM)
MIC (Staphylococcus aureus [2]): 0.053 µg/mL (≈ 0.118 µM)
MIC (Moraxella catarrhalis): 0.008 µg/mL (≈ 0.0179 µM)
MIC (Escherichia coli [3]): > 8 µg/mL
MIC (Escherichia coli [4]): 0.25 µg/mL (≈ 0.559 µM)
logD [5]: 1.2
fraction unbound [8]: 0.018
solubility [6]: 450 µM (≈ 201 µg/mL)
Ratio [9]: 2.9
clearance [7]: 26 mL/min/kg

CO[C@H]1CN(c2nc(-c3ccncn3)c(C(=O)O)s2)CC[C@H]1NC(=O)c1[nH]c(C)c(Cl)c1Cl
MIC (Haemophilus influenzae): 0.12 µg/mL (≈ 0.235 µM)
IC50 (DNA gyrase subunit B): < 10 nM
MIC (Streptococcus pneumoniae): < 0.06 µg/mL
MIC (Streptococcus pyogenes): < 0.06 µg/mL
MIC (Staphylococcus aureus [1]): < 0.06 µg/mL
MIC (Staphylococcus aureus [2]): 0.031 µg/mL (≈ 0.0606 µM)
MIC (Moraxella catarrhalis): < 0.06 µg/mL
MIC (Escherichia coli [3]): 16 µg/mL (≈ 31.3 µM)
MIC (Escherichia coli [4]): 0.5 µg/mL (≈ 0.978 µM)
logD [5]: 1.7
fraction unbound [8]: 0.042
solubility [6]: 350 µM (≈ 179 µg/mL)
Ratio [9]: 0.74
clearance [7]: 3.8 mL/min/kg

CNC(=O)c1nc(N2CC[C@@H](NC(=O)c3[nH]c(C)c(Cl)c3Cl)[C@@H](OC)C2)sc1C(=O)O
MIC (Haemophilus influenzae): 0.14 µg/mL (≈ 0.285 µM)
IC50 (DNA gyrase subunit B): < 10 nM
MIC (Streptococcus pneumoniae): 0.016 µg/mL (≈ 0.0326 µM)
MIC (Streptococcus pyogenes): 0.013 µg/mL (≈ 0.0265 µM)
MIC (Staphylococcus aureus [1]): 0.063 µg/mL (≈ 0.128 µM)
MIC (Staphylococcus aureus [2]): 0.063 µg/mL (≈ 0.128 µM)
MIC (Moraxella catarrhalis): 0.011 µg/mL (≈ 0.0224 µM)
MIC (Escherichia coli [3]): 18 µg/mL (≈ 36.7 µM)
MIC (Escherichia coli [4]): 0.3 µg/mL (≈ 0.612 µM)
logD [5]: 1.3
fraction unbound [8]: 0.02
solubility [6]: 56 µM (≈ 27.5 µg/mL)
Ratio [9]: 3.15
clearance [7]: 14 mL/min/kg

CO[C@H]1CN(c2nc(C(=O)NCC3OCCO3)c(C(=O)O)s2)CC[C@H]1NC(=O)c1[nH]c(C)c(Cl)c1Cl
MIC (Haemophilus influenzae): 0.1 µg/mL (≈ 0.178 µM)
IC50 (DNA gyrase subunit B): < 10 nM
MIC (Streptococcus pneumoniae): 0.04 µg/mL (≈ 0.0711 µM)
MIC (Streptococcus pyogenes): 0.02 µg/mL (≈ 0.0356 µM)
MIC (Staphylococcus aureus [1]): 0.063 µg/mL (≈ 0.112 µM)
MIC (Staphylococcus aureus [2]): 0.1 µg/mL (≈ 0.178 µM)
MIC (Moraxella catarrhalis): 0.013 µg/mL (≈ 0.0231 µM)
MIC (Escherichia coli [3]): > 8 µg/mL
MIC (Escherichia coli [4]): 0.79 µg/mL (≈ 1.4 µM)
logD [5]: 0.76
fraction unbound [8]: 0.028
solubility [6]: 940 µM (≈ 529 µg/mL)
Ratio [9]: 3.6
clearance [7]: 33 mL/min/kg

CO[C@H]1CN(c2nc(C(=O)NC3COC(C)(C)OC3)c(C(=O)O)s2)CC[C@H]1NC(=O)c1[nH]c(C)c(Cl)c1Cl
MIC (Haemophilus influenzae): 0.16 µg/mL (≈ 0.271 µM)
IC50 (DNA gyrase subunit B): < 10 nM
MIC (Streptococcus pneumoniae): 0.016 µg/mL (≈ 0.0271 µM)
MIC (Streptococcus pyogenes): 0.016 µg/mL (≈ 0.0271 µM)
MIC (Staphylococcus aureus [1]): < 0.06 µg/mL
MIC (Moraxella catarrhalis): 0.008 µg/mL (≈ 0.0135 µM)
MIC (Escherichia coli [3]): 14 µg/mL (≈ 23.7 µM)
MIC (Escherichia coli [4]): 0.76 µg/mL (≈ 1.29 µM)
logD [5]: 1.2
fraction unbound [8]: 0.036
solubility [6]: > 1000 µM
Ratio [9]: < 1.8
clearance [7]: 38 mL/min/kg

COc1ccnc(-c2nc(N3CC[C@@H](NC(=O)c4[nH]c(C)c(Cl)c4Cl)[C@@H](OC)C3)sc2C(=O)O)n1
MIC (Haemophilus influenzae): 0.25 µg/mL (≈ 0.462 µM)
IC50 (DNA gyrase subunit B): < 10 nM
MIC (Streptococcus pneumoniae): < 0.06 µg/mL
MIC (Streptococcus pyogenes): < 0.06 µg/mL
MIC (Staphylococcus aureus [1]): < 0.06 µg/mL
MIC (Moraxella catarrhalis): < 0.06 µg/mL
MIC (Escherichia coli [3]): 16 µg/mL (≈ 29.6 µM)
fraction unbound [8]: 0.036
Ratio [9]: 1.75
clearance [7]: 6.3 mL/min/kg

CO[C@H]1CN(c2nc(-c3nc(C)no3)c(C(=O)O)s2)CC[C@H]1NC(=O)c1[nH]c(C)c(Cl)c1Cl
MIC (Haemophilus influenzae): 0.13 µg/mL (≈ 0.252 µM)
IC50 (DNA gyrase subunit B): < 10 nM
MIC (Streptococcus pneumoniae): < 0.06 µg/mL
MIC (Streptococcus pyogenes): < 0.06 µg/mL
MIC (Staphylococcus aureus [1]): 0.13 µg/mL (≈ 0.252 µM)
MIC (Staphylococcus aureus [2]): 0.13 µg/mL (≈ 0.252 µM)
MIC (Moraxella catarrhalis): < 0.06 µg/mL
MIC (Escherichia coli [3]): 32 µg/mL (≈ 62.1 µM)
MIC (Escherichia coli [4]): 0.5 µg/mL (≈ 0.97 µM)
logD [5]: 0.07
fraction unbound [8]: 0.015
solubility [6]: 630 µM (≈ 325 µg/mL)
Ratio [9]: 8.7
clearance [7]: 110 mL/min/kg

COCC(COC)(COC)NC(=O)c1nc(N2CC[C@@H](NC(=O)c3[nH]c(C)c(Cl)c3Cl)[C@@H](OC)C2)sc1C(=O)O
MIC (Haemophilus influenzae): 0.15 µg/mL (≈ 0.241 µM)
IC50 (DNA gyrase subunit B): < 10 nM
MIC (Streptococcus pneumoniae): 0.016 µg/mL (≈ 0.0257 µM)
MIC (Streptococcus pyogenes): 0.016 µg/mL (≈ 0.0257 µM)
MIC (Staphylococcus aureus [1]): 0.031 µg/mL (≈ 0.0498 µM)
MIC (Staphylococcus aureus [2]): 0.031 µg/mL (≈ 0.0498 µM)
MIC (Moraxella catarrhalis): 0.008 µg/mL (≈ 0.0129 µM)
MIC (Escherichia coli [3]): 29 µg/mL (≈ 46.6 µM)
MIC (Escherichia coli [4]): 1.3 µg/mL (≈ 2.09 µM)
logD [5]: 1.9
fraction unbound [8]: 0.047
solubility [6]: 720 µM (≈ 448 µg/mL)
Ratio [9]: 0.66
clearance [7]: 18 mL/min/kg

CO[C@H]1CN(c2nc(C(=O)O)cs2)CC[C@H]1NC(=O)c1[nH]c(C)c(Cl)c1Cl
MIC (Haemophilus influenzae): 0.1 µg/mL (≈ 0.231 µM)
IC50 (DNA gyrase subunit B): < 10 nM
MIC (Streptococcus pneumoniae): 0.2 µg/mL (≈ 0.462 µM)
MIC (Streptococcus pyogenes): 0.035 µg/mL (≈ 0.0808 µM)
MIC (Staphylococcus aureus [1]): 0.2 µg/mL (≈ 0.462 µM)
MIC (Staphylococcus aureus [2]): 0.32 µg/mL (≈ 0.738 µM)
MIC (Moraxella catarrhalis): 0.05 µg/mL (≈ 0.115 µM)
MIC (Escherichia coli [3]): > 8 µg/mL
MIC (Escherichia coli [4]): 0.1 µg/mL (≈ 0.231 µM)
logD [5]: 0.25
fraction unbound [8]: 0.022
solubility [6]: 930 µM (≈ 403 µg/mL)
Ratio [9]: 15
clearance [7]: 49 mL/min/kg
